From PubChem
Compounds with a hit are over-represented: about 5.8% of the library has one in this group of screens.
KDM4C inh = blocks human GASC-1 (KDM4C) demethylase activity; Q9H3R0; GST-KDM4C 2-372, H3K9me3 peptide, LANCE TR-FRET; inhibition, % at 12.5 µM; hit rate 0.15% among 96,000; AID 720574;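 active means mean replicate inhibition above about 25%, with at least 55% of replicates also reaching it, limit read from the data, passing the limit was not always enough; inconclusive means only one of those two conditions met; inactive means neither condition met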
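System: N-terminal GST-fused human GASC-1 (KDM4C) fragment, residues 2-372 / Amount: 10 nM GST-KDM4C in enzyme reaction / Also added: H3K9me3 peptide with Fe(II)/2OG / Times: 30 min demethylation and 1 h detection at room temperature / Signal: LANCE TR-FRET / Read-out basis: Fall in 671/618 emission ratio as inhibition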
Pf Dd2 inh = blocks growth of Plasmodium falciparum Dd2 parasites; P. falciparum Dd2 growth, SYBR Green, 72 h; stronger effect = lower value; activity change, % at 10 µM; hit rate 2.3% among 94,000; AID 1159554; in the data active means activity change below about -80%; inconclusive means no clear call, values can overlap the other calls
IDH1 R132H inh = IDH1 R132H (human) inhibition. O75874. IDH1 R132H reductase, diaphorase/resazurin fluorescence, 60 min. inhibition, % at 10 µM. hit rate 0.18% among 70,000. AID 624101; in the data active means inhibition above about 34%; inconclusive means no clear call, values can overlap the other calls; inactive means below about 11%;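 further: 0% = DMSO and 100% = no enzyme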
Target sequence (O75874 whole entry R132H): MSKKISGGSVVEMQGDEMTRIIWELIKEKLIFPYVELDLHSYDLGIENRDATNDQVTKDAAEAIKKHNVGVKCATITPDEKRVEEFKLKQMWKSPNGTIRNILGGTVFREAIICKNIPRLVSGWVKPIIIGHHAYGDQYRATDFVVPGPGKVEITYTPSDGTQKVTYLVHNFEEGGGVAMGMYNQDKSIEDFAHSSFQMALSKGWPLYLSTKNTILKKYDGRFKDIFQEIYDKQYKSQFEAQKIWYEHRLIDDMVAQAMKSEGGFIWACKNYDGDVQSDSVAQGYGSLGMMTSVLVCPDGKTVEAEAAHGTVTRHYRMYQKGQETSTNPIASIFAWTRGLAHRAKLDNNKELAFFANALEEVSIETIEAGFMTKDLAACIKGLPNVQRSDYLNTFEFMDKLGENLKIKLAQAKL
T cruzi growth-1 = blocks T. cruzi growth in NIH3T3 culture; inhibition, % at 8.34 µM; T. cruzi beta-gal in NIH3T3, GalScreen luminescence, 90 h; hit rate 5.9% among 77,000;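 active means mean inhibition above about 93%, with at least 55% of replicates each passing it, limit read from the data, passing the limit was not always enough; inconclusive means only one of those two conditions holds; inactive means neither condition holds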
T cruzi growth-2 = inhibitors of T. cruzi proliferation; AID 651739; shares compounds with T cruzi growth-1; T. cruzi beta-gal in NIH3T3, GalScreen luminescence, 90 h; inhibition, % at 8.35 µM; hit rate 72% among 5,600;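 active means mean replicate inhibition above about 95% and at least 55% of replicates individually reaching it, limit read from the data; inconclusive means only one of the two criteria is met; inactive means neither criterion is met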
T cruzi growth-3 = Trypanosoma cruzi proliferation inhibition; hit rate 21% among 5,600; inhibition, % at 2.09 µM; AID 651740; T. cruzi beta-gal in NIH3T3, GalScreen luminescence, 90 h; shares compounds with T cruzi growth-1;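 active means mean inhibition above about 95%, with at least 55% of replicates also reaching it, limit read from the data; inconclusive means meets just one of the two conditions; inactive means meets neither condition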;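 further: plate controls were neutral control median for no effect and positive control median for full effect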
NIH3T3 tox = kills mouse NIH/3T3 fibroblasts; shares compounds with T cruzi growth-1; hit rate 14% among 5,600; NIH/3T3 viability, CellTiter-Glo ATP luminescence, 90 h; cytotoxicity (signal decrease), % at 8.35 µM;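 active means mean signal decrease across replicates above about 35% based on untreated-well scatter, with enough replicates individually passing, limit read from the data; inconclusive means no rule stated though some were filed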;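 further: 0% = median of neutral control wells and 100% = median of positive control wells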
NIH3T3 tox 2 = kills mouse NIH/3T3 fibroblasts | AID 651744 | NIH/3T3 viability, CellTiter-Glo ATP luminescence, 90 h | hit rate 56% among 5,600 | inhibition, % at 24.9 µM | shares compounds with T cruzi growth-1;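 active means mean loss of cell viability signal at or above a set limit, and enough replicates individually reaching it; inconclusive means meets only the mean limit or only the replicate share; inactive means meets neither condition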;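 further: 0% = median of neutral control wells and 100% = median of positive control wells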
* hit, by the source's call; ? = inconclusive; . = no result given.

SMILES	KDM4C inh	Pf Dd2 inh	IDH1 R132H inh	T cruzi growth-1	T cruzi growth-2	T cruzi growth-3	NIH3T3 tox	NIH3T3 tox 2
C[C@@H]1CN([C@H](C)CO)S(=O)(=O)c2ccc(C#CCC3CCCC3)cc2O[C@@H]1CN(C)C(=O)CC1CC1	-0.7	-70.5	0.3	112.5*	96.3*	94.9	12.5	105.2*
Cc1ccc(S(=O)(=O)N(C)C[C@H]2OCCCC[C@@H](C)Oc3ccc(NC(=O)Nc4ccccc4)cc3C(=O)N([C@@H](C)CO)C[C@H]2C)cc1	0.2	-74.3	-1.8	?	106.2*	102.6*	-17.3	19.3
COc1ccccc1C#Cc1ccc2c(c1)O[C@@H](CN(C)Cc1ccncc1)[C@H](C)CN([C@@H](C)CO)S2(=O)=O	-2.2	?	0.3	120.5*	99.7*	93.7	73.3*	81.2*
CC=Cc1ccc2n(c1=O)C[C@@H]1N[C@H]2[C@H](C(=O)NCCc2ccccc2)[C@H]1CO (mixture of isomers)	-0.9	.	.	3.0	.	.	.	.
O=C(Nc1ccc(C(F)(F)F)cc1)Nc1ccc2c(c1)[C@H]1C[C@@H](CC(=O)N3CCc4ccccc4C3)O[C@@H](CO)[C@H]1O2	-0.7	-66.5	0.4	93.0	.	.	.	.
C[C@H]1CN([C@@H](C)CO)C(=O)c2cc(/C=C/c3ccccc3)cnc2O[C@H]1CN(C)C(=O)Nc1ccccc1F	0.2	-27.8	0.6	101.3*	?	22.5	17.0	51.2*
C[C@H](CO)N1C[C@H](C)[C@H](CN(C)C(=O)Nc2ccc(C(F)(F)F)cc2)OCCCC[C@H](C)Oc2ccc(NC(=O)Nc3ccc(F)cc3)cc2C1=O	-0.5	58.7	3.5	?	.	.	.	.
Cc1noc(C)c1NC(=O)Nc1ccc2c(c1)C(=O)N([C@@H](C)CO)C[C@H](C)[C@H](CN(C)Cc1ccccc1)OCCCC[C@H](C)O2	-0.4	-23.3	0.0	19.0	.	.	.	.
CCCC#Cc1ccc([C@@H]2[C@H](C#N)N(C(=O)C3CCC3)[C@H]2CO)cc1	-0.1	-46.1	.	?	100.8*	104.6*	26.2	29.7*
c1ccc(-c2ccc(OCCCCSc3ncccn3)cc2)cc1	.	.	-0.4	.	.	.	.	.
O=C(Nc1cc(F)ccc1F)N1CCCCN2[C@@H](CO)[C@H](c3ccc(-c4cncnc4)cc3)[C@@H]2C1	-0.1	6.3	.	98.1*	68.7	18.2	23.6	11.0
C[C@H]1CN([C@@H](C)CO)C(=O)CCCn2nncc2CO[C@H]1CN(C)Cc1cccc(O)c1	0.9	-3.5	.	1.9	.	.	.	.
C[C@@H]1CN([C@H](C)CO)C(=O)c2cc(NC(=O)Cc3ccccc3)ccc2O[C@@H](C)CCCCO[C@H]1CN(C)S(=O)(=O)c1ccc(Cl)cc1	0.5	-81.9*	.	95.8*	107.2*	77.3	17.2	13.6
CO[C@H]1CN(C)C(=O)c2ccc(NC(=O)C3CC3)cc2OC[C@@H](C)N(C(=O)c2cccnc2)C[C@@H]1C	-0.4	-0.9	-0.5	108.6*	-18.0	-18.2	-11.7	-3.9
COc1ccc(S(=O)(=O)N(C)C[C@H]2OCCCC[C@@H](C)Oc3ccc(NC(=O)NC4CCCCC4)cc3C(=O)N([C@@H](C)CO)C[C@H]2C)cc1	-1.5	-61.4	.	92.9	.	.	.	.
O=C(c1ccc(F)cc1)N1CCCCN2[C@H](CO)[C@H](c3ccc(C#CC4(O)CCCC4)cc3)[C@H]2C1	0.4	-18.2	.	105.9*	72.2	15.5	-2.0	0.7
C[C@H](CO)N1C[C@H](C)[C@H](CN(C)C(=O)c2cccc(F)c2)Oc2ncc(/C=C/c3ccccc3)cc2C1=O	-4.4	-70.3	-3.5	106.7*	106.6*	46.4	27.1	66.6*
C[C@@H]1CN([C@@H](C)CO)C(=O)c2cc(NS(C)(=O)=O)ccc2O[C@@H](C)CCCCO[C@H]1CN(C)S(=O)(=O)c1cn(C)cn1	0.3	32.2	0.3	107.2*	99.5*	36.9	7.6	8.1
C[C@@H]1CCCCO[C@@H](CN(C)C(=O)Nc2ccccc2)[C@H](C)CN([C@H](C)CO)C(=O)c2cc(NC(=O)NC3CCCCC3)ccc2O1	-0.7	-47.7	-3.4	104.6*	101.1*	46.5	14.5	10.7
